Compound activity deposited in PubChem by several laboratories.
NTR1 ag = activates human neurotensin receptor 1; AID 493036; activation, % at 20 µM; actives 0.17% (n = 330,000); P30989; NTR1-U2OS beta-arrestin-GFP spot imaging, agonist mode;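 active = activation at or above 40% of the spot to cytoplasm intensity ratio, with at least 20 cells analyzed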;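 also: 0% = DMSO without peptide and 100% = 100 nM NTR1 peptide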
Rev-erbA mod = modulators of human Rev-erb alpha DNA binding; P20393; Rev-erbα–FITC-DNA binding, fluorescence polarization, 90 min; activity, % at 10 µM; actives 0.79% (n = 370,000);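 active = activity above about 14%, limit read from the data; passing the limit was not always enough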;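 also: 0% = DMSO wells with 35 nM protein and 100% = DMSO wells with 750 nM protein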
Target sequence (P20393 whole entry, looked up): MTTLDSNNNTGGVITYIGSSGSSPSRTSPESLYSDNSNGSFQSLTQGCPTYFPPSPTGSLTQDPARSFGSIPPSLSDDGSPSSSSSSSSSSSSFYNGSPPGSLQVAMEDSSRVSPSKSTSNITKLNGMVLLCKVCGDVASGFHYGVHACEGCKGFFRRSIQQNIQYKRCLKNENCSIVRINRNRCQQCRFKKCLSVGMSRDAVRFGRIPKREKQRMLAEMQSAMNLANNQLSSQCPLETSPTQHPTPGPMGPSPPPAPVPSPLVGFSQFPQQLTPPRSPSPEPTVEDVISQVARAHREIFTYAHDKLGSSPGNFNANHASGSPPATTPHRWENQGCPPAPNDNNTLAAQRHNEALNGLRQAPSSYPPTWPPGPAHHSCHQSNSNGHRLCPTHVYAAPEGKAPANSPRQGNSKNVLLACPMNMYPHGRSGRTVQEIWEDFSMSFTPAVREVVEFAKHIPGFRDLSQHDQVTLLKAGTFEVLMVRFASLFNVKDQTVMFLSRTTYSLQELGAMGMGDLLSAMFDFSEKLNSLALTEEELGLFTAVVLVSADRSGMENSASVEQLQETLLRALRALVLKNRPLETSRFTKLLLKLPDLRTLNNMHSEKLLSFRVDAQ
MC4R antagonist = human MC4R antagonism in cAMP assay. P32245. MC4R-expressing cells, MTII-stimulated cAMP, LANCE TR-FRET. inhibition, % at 6.5 µM. AID 540295. actives 0.48% (n = 360,000);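 active = inhibition above its plate's cutoff, the mean of tested wells on that plate plus 3 SD, cut at about 29% in these data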;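 also: 0% = Melanotan II alone and 100% = Melanotan II plus saturating MCL0020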
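system = U2OS cells with stable human MC4R expression | also added = Melanotan II challenge after compound preincubation | dosing = one concentration, 6.5 µM nominal | incubation = compound 30 min, challenge 1 h, detection 1 h | measured by = TR-FRET with Eu-cAMP and labeled anti-cAMP, 671 nm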
PG9 Ab binder = binds the HIV-1 gp120 antibody PG9; TR-FRET gp120-PG9 antibody binding; inhibition, % at 6.7 µM; actives 0.43% (n = 360,000); in the data active = inhibition above about 8.5%
MC4R barr agon = activates human MC4R beta-arrestin recruitment; actives 0.98% (n = 360,000); P32245; U2OS MC4R beta-arrestin complementation, luminescence; percent of melanotan II response, DMSO zero; activation, % at 8.9 µM; AID 540308;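 active = activation above a per-plate cutoff, the mean activation of sample wells on that plate plus 3 SD, cut at about 8% in these data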
NR1D1 mod conf = confirmation of modulators of human Rev-erb alpha DNA binding; actives 61% (n = 3,000); activation, % at 25 µM; Rev-erb alpha FITC-DNA binding, fluorescence polarization, 90 min; AID 1259319; shares compounds with Rev-erbA mod;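 active = activation at or above a set limit, or at least 3 SD above the negative control mean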;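 also: 0% = 35 nM protein with DMSO and 100% = 750 nM protein high control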
RORg counter = RORgamma DNA-binding activity, dose-response counter-screen. shares compounds with Rev-erbA mod. purified RORgamma protein-FITC-DNA binding, fluorescence polarization. AID 1259320. actives 8% (n = 910). IC50, µM;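 active = Compounds whose fitted half-maximal concentration for disrupting protein-DNA binding is below 10 micromolar; the record names Rev-erb in its text, so the target is in doubt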
* marks the source's active call; other numbers are inactive results. Only some compounds are listed: those with a hit (about 2.5% of all), similar ones and a draw of the others.

For Cc1cn2c(N)c(C=C3C=C(Cl)C(=O)C(Cl)=C3)c(=O)nc2s1 the results were NTR1 ag 0, Rev-erbA mod 26*, MC4R antagonist -2, PG9 Ab binder 1, MC4R barr agon -1 and NR1D1 mod conf 12.
For CN1CCS/C1=C\C=C1/SC(=S)N(CC(=O)O)C1=O the results were Rev-erbA mod 293*, MC4R antagonist -36, PG9 Ab binder -17, MC4R barr agon -3, NR1D1 mod conf 173* and RORg counter >40.
`Nc1cc2ccccc2cc1NS(=O)(=O)N1CCCCC1` gave Rev-erbA mod 3 and PG9 Ab binder -1.
`CCOC(=O)c1nn(-c2ccc(F)cc2)c(=O)cc1OCC(=O)Nc1cccc(C)c1` gave NTR1 ag 1, Rev-erbA mod 101*, MC4R antagonist 7, PG9 Ab binder 11*, MC4R barr agon 1, NR1D1 mod conf 93* and RORg counter >40.
For COC[C@H]1CCCN1c1ccc2c(c1)O[C@H](C)CCN(C1CC1)S2(=O)=O the results were Rev-erbA mod -2.
Screening O=S1(=O)c2c(cccc2N2CCSCC2)Oc2ccccc2CN1Cc1cn(Cc2ccccc2C(F)(F)F)nn1 returned Rev-erbA mod 0.
For CCOC(=O)/C=C1/SCC(=O)N1CCOc1cccc(Br)c1 the results were Rev-erbA mod 24*, MC4R antagonist 9, PG9 Ab binder -2, MC4R barr agon 1 and NR1D1 mod conf 12*.
`Cc1ccc2nc(NC(=O)c3ccc(OCC4CCCO4)cc3)sc2c1` (stereo not drawn) gave NTR1 ag 14, Rev-erbA mod 31*, MC4R antagonist 27, PG9 Ab binder -2, MC4R barr agon 7 and NR1D1 mod conf 14.
`CCOC(=O)c1ccc(NC(=O)OC[C@@H]2CSCCS(=O)(=O)N2)cc1` gave Rev-erbA mod -2 and PG9 Ab binder -1.
